# Reference: ChEMBL document CHEMBL3865847, “The synthesis and biological evaluation of alkyl and benzyl naphthyridinium analogs of eupolauridine as potential antimicrobial and cytotoxic agents” (Bioorg Med Chem, 2016)
# Columns and labels:
# DNA topoisomerase 1 = biological target: T1, DNA topoisomerase 1 (Homo sapiens, UniProt P11387); test: Inhibition of human DNA topoisomerase 1 using pHOT1 as substrate after 30 mins by agarose gel electrophoresis
# T1 sequence (P11387 whole entry): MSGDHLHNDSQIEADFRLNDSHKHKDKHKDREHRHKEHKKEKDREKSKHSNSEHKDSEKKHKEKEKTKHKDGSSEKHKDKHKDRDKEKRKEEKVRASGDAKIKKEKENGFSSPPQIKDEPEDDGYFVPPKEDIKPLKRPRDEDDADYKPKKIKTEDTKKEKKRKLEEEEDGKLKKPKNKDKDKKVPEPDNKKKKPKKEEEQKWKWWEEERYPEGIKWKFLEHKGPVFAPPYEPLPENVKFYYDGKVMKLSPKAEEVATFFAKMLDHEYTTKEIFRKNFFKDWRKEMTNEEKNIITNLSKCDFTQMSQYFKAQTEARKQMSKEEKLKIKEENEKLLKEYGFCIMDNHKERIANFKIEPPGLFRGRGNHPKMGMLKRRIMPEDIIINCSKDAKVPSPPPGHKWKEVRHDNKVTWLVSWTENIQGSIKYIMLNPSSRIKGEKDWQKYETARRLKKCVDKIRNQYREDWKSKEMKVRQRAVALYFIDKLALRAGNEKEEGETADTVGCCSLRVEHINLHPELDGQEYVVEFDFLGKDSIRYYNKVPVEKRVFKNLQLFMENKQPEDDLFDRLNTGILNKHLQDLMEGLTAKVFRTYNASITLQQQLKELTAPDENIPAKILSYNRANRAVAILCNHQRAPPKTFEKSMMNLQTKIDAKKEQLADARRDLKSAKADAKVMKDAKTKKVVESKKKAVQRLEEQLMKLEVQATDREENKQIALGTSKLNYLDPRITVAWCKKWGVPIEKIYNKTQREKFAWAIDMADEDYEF
# Summary of the method: (§1)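 Relaxation of supercoiled to relaxed DNA by TopoI measured with a commercial TopoI drug kit following kit protocol. IC50 calculated from dose-response curves of % inhibition versus concentration.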
# [1] = Cytotoxicity against human BT549 cells assessed as cell growth inhibition after 48 hrs by neutral red dye based assay; format: functional; conditions: BT-549, 48 h
# Summary of the method: (§2)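 Cells kept in RPMI-1640 with 10% bovine serum and 60 µg/mL amikacin, 37 °C, 5% CO2. Seeded at 25,000 cells/well, left 24 h to adhere. Samples diluted in RPMI added, highest final concentration 10 µg/mL. Growth measured by neutral red uptake after 48 h exposure.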
# Staphylococcus aureus [2] = test: Antimicrobial activity against methicillin-resistant Staphylococcus aureus; format: functional
# Summary of the method: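 MRSA precultured 24 h, diluted 1:50 in broth, added to serially diluted samples in 96-well plates (highest final DMSO 2.5%), incubated at 37 °C. Growth measured as absorbance at 630 nm versus controls. MIC is the lowest concentration giving 80% inhibition; IC50 (50% inhibition) is read from concentration versus % growth plots.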
# [3] = Cytotoxicity against human SKOV3 cells assessed as cell growth inhibition after 48 hrs by neutral red dye based assay; format: functional; conditions: SK-OV-3, 48 h; summary of the method: as §2
# Plasmodium falciparum = test: Antimalarial activity against Plasmodium falciparum D6 infected in RBC after 48 hrs by lactate dehydrogenase assay; format: functional; conditions: D6, 48 h
# Summary of the method: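 Parasites grown in A+ human erythrocytes in RPMI 1640 with 10% A+ human serum, 25 mM HEPES, 27 mM bicarbonate, 60 µg/mL amikacin, 37 °C under 90% N2/5% O2/5% CO2. Infected cells exposed 48 h in microtiter wells, highest concentration 4.8 µg/mL. Growth read by Malstat reagent (parasite LDH) with nitro blue tetrazolium reduction, absorbance 630 nm.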
# [4] = Inhibition of Candida albicans DNA topoisomerase 1 using pHOT1 as substrate after 30 mins by agarose gel electrophoresis; summary of the method: as §1
# Candida albicans = test: Antimicrobial activity against Candida albicans B311; format: functional
# Summary of the method: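 Cultured in Sabouraud dextrose broth 24 h, counted by hemocytometer, diluted to 10,000 CFU/mL. Added to serially diluted samples in 96-well plates, top final concentration 50 µg/mL (≤2.5% DMSO), incubated 37 °C. Growth by A630. MIC is the lowest concentration giving 80% inhibition against controls; IC50 from concentration versus % growth plots.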
# Cryptococcus neoformans = test: Antimicrobial activity against Cryptococcus neoformans ATCC 52657; format: functional
# Summary of the method: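 Grown in mycophil broth 72 h, hemocytometer-counted, diluted to 200,000 CFU/mL. Exposed to diluted samples in 96-well plates, maximum final 50 µg/mL (DMSO up to 2.5%), incubated 30 °C. A630 readout. MIC is the lowest concentration inhibiting 80% of growth versus controls; IC50 read from concentration versus % growth graphs.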
# [5] = Cytotoxicity against African green monkey Vero cells assessed as cell growth inhibition at 10 ug/ml after 48 hrs by neutral red dye based assay; format: toxicity; conditions: chlorocebus sabaeus; summary of the method: as §2
# [6] = Cytotoxicity against human KB cells assessed as cell growth inhibition after 48 hrs by neutral red dye based assay; format: functional; summary of the method: as §2
# [7] = Selectivity index, ratio of IC50 for human DNA topoisomerase 1 to IC50 for Candida albicans DNA topoisomerase 1
# Staphylococcus aureus [8] = test: Antimicrobial activity against Staphylococcus aureus ATCC 6538; format: functional
# Summary of the method: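 Staphylococcus aureus grown 24 h in Eugon broth, diluted 1:50 in broth, added to serially diluted samples in 96-well plates (highest final DMSO 2.5%), incubated at 37 °C. Growth measured at 630 nm versus controls. MIC is the lowest concentration inhibiting 80% of growth; IC50 (50% inhibition) comes from concentration versus % growth plots.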
# [9] = Cytotoxicity against human SK-MEL cells assessed as cell growth inhibition after 48 hrs by neutral red dye based assay; format: functional; summary of the method: as §2
# Pseudomonas aeruginosa = test: Antimicrobial activity against Pseudomonas aeruginosa ATCC 15442; format: functional
# Summary of the method: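 Pseudomonas grown 24 h in trypticase soy broth, diluted 1:50. Combined with diluted samples in 96-well plates, top final concentration 50 µg/mL (≤2.5% DMSO), 37 °C incubation. Growth read at 630 nm. MIC is the lowest tested concentration inhibiting 80% of growth versus controls; IC50 from concentration versus % growth graphs.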
# [10] = system: Mycobacterium intracellulare; test: Antimicrobial activity against Mycobacterium intracellulare ATCC 23068; format: functional
# Summary of the method: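 Mycobacterium grown 72 h in Middlebrook medium with OADC supplement, diluted 1:30 in broth. Incubated at 37 °C with diluted samples in 96-well plates, highest final 50 µg/mL, DMSO at most 2.5%. Absorbance at 630 nm. MIC = lowest concentration with 80% growth inhibition relative to controls; IC50 from concentration versus % growth plots.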
Compound,IC50 (DNA topoisomerase 1) [µM],IC50 [1] [µg/mL],IC50 (Staphylococcus aureus [2]) [µg/mL],IC50 [3] [µg/mL],IC50 (Plasmodium falciparum) [µg/mL],IC50 [4] [µg/mL],IC50 (Candida albicans) [µg/mL],MIC80 (Candida albicans) [µg/mL],IC50 (Cryptococcus neoformans) [µg/mL],MIC80 (Cryptococcus neoformans) [µg/mL],Activity [5],IC50 [6] [µg/mL],Ratio IC50 [7],IC50 (Staphylococcus aureus [8]) [µg/mL],IC50 [9] [µg/mL],IC50 (Pseudomonas aeruginosa) [µg/mL],MIC80 [10] [µg/mL]
C[n+]1ccc2c3c(nc4ccccc42)-c2ccccc2-c31.[I-],4.54,7,20,1.3,0.033,1.5,23.3,25,2,6.25,Non-Toxic,6.5,–,–,–,–,–
C[n+]1ccc2cc(-c3ccccc3)nc3c2c1-c1ccccc1-3.[I-],28.4,6.2,20,< 1.1,0.46,35,0.32,0.39,0.4,0.78,Non-Toxic,7,2.92,20,9,25,–
CC[n+]1ccc2ccnc3c2c1-c1ccccc1-3.[I-],41.6,–,–,–,0.0475,10,35,50,13.3,25,Non-Toxic,–,0.67,40,–,–,–
Brc1cccc(C[n+]2ccc3ccnc4c3c2-c2ccccc2-4)c1.[Br-],48.4,1.15,–,0.095,0.013,21,2.5,6.25,0.3,0.78,Non-Toxic,0.18,0.95,–,0.65,40,50
CC[n+]1ccc2c3c(nc4ccccc42)-c2ccccc2-c31.[I-],1.71,> 10,–,1.3,0.033,0.7,16.7,25,6,12.5,Non-Toxic,6.8,1,–,–,50,–
C[n+]1ccc2c3c(nc4ccccc42)-c2ccccc2-c31.Cc1ccc(S(=O)(=O)[O-])cc1,1.59,7.5,–,1.3,0.0385,0.7,35,–,1.93,6.25,Non-Toxic,4.4,–,–,> 10,50,–
[Br-].c1ccc2c(c1)-c1nccc3cc[n+](Cc4ccc5ccccc5c4)c-2c13,70.5,> 10,22,< 1.1,0.0195,21,0.67,0.78,0.3,0.39,Non-Toxic,6,0.7,20,< 1.1,30,50
